For assay [1], the system named is MCF7. Put plainly: Cytotoxicity against human MCF7 cells after 72 hrs by MTT assay. The class given is functional, cell-based. To be noted: MCF7, 72 h. The gist of the method:
(§1)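 Tumour lines kept in DMEM with 10% FBS and 1% penicillin/streptomycin at 37°C, 5% CO2. Seeded at 1500-5000 cells/well by doubling time and size, 24 h, then compound in DMSO-containing medium (final DMSO 0.1%) for 72 h. MTT (5 mg/mL) 4 h at 37°C, DMSO solubilisation, absorbance at 570 nm.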
A general note: Tetrazolium dyes change colour on reduction, which living cells bring about.

In assay [2] the test system is SW-620. Nature of the assay: Cytotoxicity against human SW620 cells assessed as inhibition of cell proliferation at 20 uM after 72 hrs by MTT assay relative to control. Conditions: SW-620, 72 h. Format: functional. The gist of the method:
(§2)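 Single-concentration screen at 20 μM with 72 h exposure in DMEM with 10% FBS, final DMSO 0.1%. Read-out was MTT (5 mg/mL, 4 h, 37°C), DMSO solubilisation and absorbance at 570 nm, expressed as percent inhibition. Lines reaching a threshold percentage went on to IC50 determination.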

Assay [3] concerns MCF7. Put plainly: Cytotoxicity against human MCF7 cells assessed as inhibition of cell proliferation at 20 uM after 72 hrs by MTT assay relative to control. The class given is functional. Conditions: MCF7, 72 h. The gist of the method:
as §2

For assay [4], the system named is HT-1080. Nature of the assay: Cytotoxicity against human HT1080 cells after 72 hrs by MTT assay. Format: functional, cell-based. Conditions: HT-1080, 72 h. The method in brief: as §1
Assay [5] concerns SW-620. Nature of the assay: Cytotoxicity against human SW620 cells after 72 hrs by MTT assay. The class given is functional, cell-based. To be noted: SW-620, 72 h. The gist of the method:
as §1

Another assay has as its system NHDF. Nature of the assay: Cytotoxicity against NHDF after 72 hrs by MTT assay. Format: cell-based. Conditions: Homo sapiens. The method in brief:
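NHDF grown in DMEM with 5% FBS at 37°C, 5% CO2. Seeded at 1500-5000 cells/well, 24 h, then compound added in DMSO-containing medium (final DMSO 0.1%) for 72 h. MTT (5 mg/mL in medium) added for 4 h at 37°C, formazan dissolved in DMSO, absorbance read at 570 nm.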

Assay [6] concerns HT-1080. Nature of the assay: Cytotoxicity against human HT1080 cells assessed as inhibition of cell proliferation at 20 uM after 72 hrs by MTT assay relative to control. Format: functional. Conditions: HT-1080, 72 h. The gist of the method: as §2
Assay [7] relates to A549. Nature of the assay: Cytotoxicity against human A549 cells assessed as inhibition of cell proliferation at 20 uM after 72 hrs by MTT assay relative to control. To be noted: A549, 72 h. The class given is functional. The gist of the method:
as §2

A short description of assay [8]: Cytotoxicity against human EJ28 cells after 72 hrs by MTT assay. The class given is functional, cell-based. Conditions: EJ-28, 72 h. The method in brief:
as §1

In assay [9] the test system is A549. Put plainly: Cytotoxicity against human A549 cells after 72 hrs by MTT assay. Conditions: A549, 72 h. The class given is functional, cell-based. The gist of the method:
as §1

A short description of assay [10]: Cytotoxicity against human EJ28 cells assessed as inhibition of cell proliferation at 20 uM after 72 hrs by MTT assay relative to control. Format: functional. To be noted: EJ-28, 72 h. The method in brief: as §2

A value given as a limit tells only on which side of the number the result lay.

The term IC50 denotes the concentration that gives 50% inhibition. The inhibition is the change of the read-out against control, counted positive when it falls.

With `COc1cccc(/C=C2\CCC/C(=C\c3ccc(Cl)c(Cl)c3)C2=O)c1OC`, the IC50 in the assay with MCF7 [1] is 9 µM; with HT-1080 [4], 10.8 µM; in the assay on SW-620 [5], 10 µM; in the assay on NHDF, 25.5 µM; in assay [8], 12.1 µM; in the assay on A549 [9] it was > 20 µM. For the same compound, the inhibition at 20 µM (in the assay with SW-620 [2]; in the assay on MCF7 [3]; in the assay on HT-1080 [6]; in the assay on A549 [7]; in assay [10]) was > 50% each time.
Take `COc1ccc(/C=C2\CCC/C(=C\c3ccc(O)c(O)c3)C2=O)cc1OC`: the 50% inhibitory concentration (IC50) is 14.4 µM in the assay on MCF7 [1]; 4.2 µM in the assay with HT-1080 [4]; 10.5 µM in the assay on SW-620 [5]; 25.2 µM in the assay on NHDF; 12.1 µM in [8]; > 20 µM in the assay with A549 [9]. The inhibition at 20 µM (in the assay with SW-620 [2]; in the assay with MCF7 [3]; in the assay with HT-1080 [6]; in the assay with A549 [7]; in assay [10]) was > 50% each time.
In the case of `COc1cc(/C=C2\CCC/C(=C\c3ccc(OC)c(OC)c3)C2=O)cc(OC)c1`, the IC50 in the assay with MCF7 [1] was found to be 3.9 µM; in the assay with HT-1080 [4], 2.6 µM; with SW-620 [5], 2.5 µM; in the assay on NHDF it was 6.5 µM; in [8], 3 µM; in the assay on A549 [9], 5.1 µM. Moreover, the inhibition at 20 µM (with SW-620 [2]; in the assay with MCF7 [3]; in the assay on HT-1080 [6]; with A549 [7]; in assay [10]) was > 50% each time.
For `COc1cccc(/C=C2\CCC/C(=C\c3cccc(O)c3)C2=O)c1OC`, the IC50 with MCF7 [1] is 8.8 µM; in the assay on HT-1080 [4], 8.5 µM; with SW-620 [5] it was 6.4 µM; in the assay with NHDF, 19.3 µM; in assay [8], 8.5 µM; with A549 [9], > 20 µM. The inhibition at 20 µM (with SW-620 [2]; in the assay on MCF7 [3]; in the assay on HT-1080 [6]; with A549 [7]; in assay [10]) was > 50% in each case.
On to `COc1ccc(/C=C2\CCC/C(=C\c3ccc(Cl)cc3)C2=O)cc1OC`, for which the IC50 was 6.3 µM with MCF7 [1]; 4.8 µM in the assay on HT-1080 [4]; 5.9 µM with SW-620 [5]; 11.2 µM in the assay with NHDF; 5.7 µM in assay [8]; 10.1 µM in the assay on A549 [9]. Besides, the inhibition at 20 µM (with SW-620 [2]; in the assay with MCF7 [3]; in the assay on HT-1080 [6]; with A549 [7]; in [10]) was > 50% throughout.
Take `COc1cc(/C=C2\CCC/C(=C\c3cccc(OC)c3OC)C2=O)ccc1O`: the IC50 was 11.6 µM with MCF7 [1]; 5.9 µM with HT-1080 [4]; 8.6 µM with SW-620 [5]; 14.3 µM in the assay on NHDF; 10.6 µM in [8]; > 20 µM in the assay with A549 [9]. For the same compound, the inhibition at 20 µM (in the assay on SW-620 [2]; in the assay with MCF7 [3]; in the assay on HT-1080 [6]; with A549 [7]; in [10]) was > 50% in each case.
For `COc1ccc(/C=C2\CCC/C(=C\c3cccc(OC)c3OC)C2=O)cc1`, the IC50 in the assay on MCF7 [1] was 18.6 µM; with HT-1080 [4], 16.3 µM; with SW-620 [5], 13.6 µM; with NHDF, 43.5 µM; in assay [8], 16.8 µM; in the assay with A549 [9], > 20 µM. The inhibition at 20 µM (in the assay on SW-620 [2]; in the assay with MCF7 [3]; with HT-1080 [6]; with A549 [7]; in assay [10]) was > 50% throughout.
As for `COc1ccc(/C=C2\CCC/C(=C\c3ccc(OC)c(OC)c3)C2=O)cc1OC`, the IC50 worked out at 13.5 µM with MCF7 [1]; 3 µM in the assay on HT-1080 [4]; 4.5 µM with SW-620 [5]; 9.7 µM in the assay on NHDF; 3.5 µM in assay [8]; 8.5 µM in the assay with A549 [9]. The inhibition at 20 µM (in the assay with SW-620 [2]; with MCF7 [3]; in the assay with HT-1080 [6]; in the assay on A549 [7]; in assay [10]) was > 50% in each case.
In the case of `COc1ccc(/C=C2\CCC/C(=C\c3cccc(OC)c3OC)C2=O)c(OC)c1`, the IC50 in the assay with MCF7 [1] was > 20 µM; in the assay with HT-1080 [4], > 20 µM; with SW-620 [5] it was > 20 µM; with NHDF, > 50 µM; in [8] it was > 20 µM; in the assay on A549 [9] it was > 20 µM. Also, the inhibition at 20 µM (with SW-620 [2]; in the assay with MCF7 [3]; in the assay with HT-1080 [6]; in the assay on A549 [7]; in [10]) was > 50% in each case.
With `COc1cc(/C=C/C(=O)CC(=O)/C=C/c2ccc(O)c(OC)c2)ccc1O` [CURCUMIN], the IC50 worked out at 9.8 µM with MCF7 [1]; 13.1 µM in the assay with HT-1080 [4]; 14 µM in the assay on SW-620 [5]; 24.1 µM in the assay with NHDF; 10.5 µM in assay [8]; 17.9 µM with A549 [9].
In the case of `COc1ccc(/C=C2\CCC/C(=C\c3ccc(Cl)c(Cl)c3)C2=O)cc1OC`, the IC50 was 4.4 µM with MCF7 [1]; 3.1 µM with HT-1080 [4]; 4 µM in the assay on SW-620 [5]; 10.1 µM in the assay on NHDF; 3.4 µM in [8]; 6.9 µM in the assay on A549 [9]. In addition, the inhibition at 20 µM (with SW-620 [2]; in the assay with MCF7 [3]; in the assay on HT-1080 [6]; in the assay with A549 [7]; in assay [10]) was > 50% throughout.
`COc1cccc(/C=C2\CCC/C(=C\c3ccc(Cl)cc3Cl)C2=O)c1OC`: the IC50 was > 20 µM with MCF7 [1]; > 20 µM with HT-1080 [4]; 16.3 µM with SW-620 [5]; 49.2 µM with NHDF; > 20 µM in assay [8]; > 20 µM with A549 [9]. In addition, the inhibition at 20 µM (in the assay with SW-620 [2]; with MCF7 [3]; in the assay with HT-1080 [6]; in the assay on A549 [7]; in assay [10]) was > 50% in each case.
As to `COc1ccc(/C=C2\CCC/C(=C\c3cccc(Br)c3)C2=O)cc1OC`, the IC50 with MCF7 [1] turned out to be 5.3 µM; in the assay with HT-1080 [4] it was 5.2 µM; in the assay with SW-620 [5] it was 4.2 µM; in the assay on NHDF, 12.4 µM; in assay [8] it was 4.9 µM; in the assay with A549 [9], 12.8 µM. Moreover, the inhibition at 20 µM (in the assay with SW-620 [2]; in the assay on MCF7 [3]; in the assay on HT-1080 [6]; in the assay on A549 [7]; in [10]) was > 50% each time.
Take `COc1ccc(/C=C2\CCC/C(=C\c3ccc(Cl)cc3Cl)C2=O)cc1OC`: the 50% inhibitory concentration (IC50) is 16.2 µM with MCF7 [1]; 10.5 µM in the assay with HT-1080 [4]; 10.3 µM with SW-620 [5]; > 50 µM in the assay on NHDF; 12.4 µM in assay [8]; > 20 µM in the assay on A549 [9]. Besides, the inhibition at 20 µM (with SW-620 [2]; in the assay on MCF7 [3]; in the assay on HT-1080 [6]; with A549 [7]; in [10]) was > 50% throughout.
As to `COc1ccc(/C=C2\CCC/C(=C\c3ccc(O)c(Cl)c3)C2=O)cc1OC`, the IC50 in the assay with MCF7 [1] is 12.3 µM; in the assay with HT-1080 [4] it was 7.6 µM; in the assay on SW-620 [5], 7.1 µM; in the assay on NHDF, 21.9 µM; in assay [8] it was 8 µM; with A549 [9], > 20 µM. Also, the inhibition at 20 µM (in the assay with SW-620 [2]; in the assay with MCF7 [3]; in the assay with HT-1080 [6]; with A549 [7]; in assay [10]) was > 50% in each case.
Turning to `COc1cc(/C=C2\CCC/C(=C\c3ccc(OC)c(OC)c3)C2=O)ccc1O`, the IC50 in the assay with MCF7 [1] stood at 7.9 µM; in the assay with HT-1080 [4], 4.6 µM; with SW-620 [5] it was 4.5 µM; in the assay on NHDF it was 13.7 µM; in assay [8], 4.6 µM; in the assay on A549 [9] it was 10.3 µM. In addition, the inhibition at 20 µM (in the assay with SW-620 [2]; in the assay on MCF7 [3]; in the assay with HT-1080 [6]; with A549 [7]; in assay [10]) was > 50% each time.
Consider `COc1ccc(/C=C2\CCC/C(=C\c3ccccc3Br)C2=O)cc1OC`, for which the half-inhibitory concentration (IC50) in the assay on MCF7 [1] was 9.5 µM; in the assay on HT-1080 [4] it was 8.4 µM; with SW-620 [5], 5.3 µM; with NHDF, 21.8 µM; in [8], 7.4 µM; with A549 [9], > 20 µM. For the same compound, the inhibition at 20 µM (in the assay on SW-620 [2]; in the assay on MCF7 [3]; in the assay on HT-1080 [6]; in the assay on A549 [7]; in assay [10]) was > 50% each time.

The values above are taken from ChEMBL document CHEMBL4270616, “Asymmetrical meta-methoxylated diarylpentanoids: Rational design, synthesis and anti-cancer evaluation in-vitro” (Eur J Med Chem, 2018).
